Legend:
[1] = Metabolic stability in (R)-deprenyl pre-inactivated baboon liver mitochondrial fraction assessed as pyrrolyl oxidation product at 50 uM after 10 mins by HPLC analysis; type: ADME, Papio
[2] = Metabolic stability in (R)-deprenyl pre-inactivated baboon liver mitochondrial fraction assessed as oxidation to 1-methyl-3-phenylpyrrole; type: ADME, Papio
Papio [3] = assay: Ratio of Vmax to Km for baboon liver mitochondrial MAOB assessed as oxidation of 1-methyl-3-phenyl-3-pyrroline by HPLC/UV analysis; conditions: tested as the 2H-labelled form
In short: (§1)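 Enzyme source was baboon liver mitochondria (no MAO-A inactivation), at 0.15 mg protein/mL in 100 mM sodium phosphate, pH 7.4. Substrate oxalate salts were tested at eight concentrations, 12.5–2000 µM, for 10 min at 37 °C, then stopped with trichloroacetic acid and centrifuged. Pyrrolyl products were measured by HPLC-UV at 270 nm against calibration curves. Initial rates were fitted to Michaelis–Menten, in triplicate, mean ± SEM.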

Papio [4] = assay: Activity of baboon liver mitochondrial MAOB per mg of mitochondria assessed as oxidation of 1-methyl-3-phenyl-3-pyrroline by HPLC/UV analysis; conditions: tested as the 2H-labelled form; in short: as §1
Papio [5] = assay: Activity of baboon liver mitochondrial MAOB by HPLC/UV analysis; in short: as §1
Papio [6] = assay: Activity of baboon liver mitochondrial MAOB per mg of mitochondria by HPLC/UV analysis; in short: as §1
Papio [7] = assay: Activity of baboon liver mitochondrial MAOB per mg of mitochondria assessed as oxidation of 1-methyl-3-(4-fluorophenyl-3-pyrroline by HPLC/UV analysis; conditions: tested as the 2H-labelled form
In short: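 Baboon liver mitochondrial fraction as MAO-B source (no MAO-A activity; protein by Bradford), 0.15 mg protein/mL, in 100 mM sodium phosphate pH 7.4. Substrate as oxalate salt at eight concentrations, 12.5–2000 µM. Incubated 10 min at 37 °C; stopped with trichloroacetic acid. Pyrrolyl product quantified by HPLC-UV at 270 nm against calibration curve. Triplicates; Michaelis–Menten fit for Km and Vmax (nmol/min-mg mitochondria).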

Papio [8] = assay: Deuterium isotope effect on Vmax/Km for baboon liver mitochondrial MAOB assessed as oxidation of 1-methyl-3-(4-fluorophenyl-3-pyrroline by HPLC/UV analysis; conditions: tested as the 2H-labelled form

SMILES	Activity [1] [%]	Activity [2] [%]	Vmax/Km (Papio [3]) [nmol/min.µM]	Km (Papio [4]) [µM]	Vmax (Papio [4]) [nmol/min]	Km (Papio [5]) [µM]	Km (Papio [5]; tested as the 2H-labelled form) [µM]	Vmax (Papio [6]) [nmol/min]	Vmax (Papio [6]; tested as the 2H-labelled form) [nmol/min]	D(Km) isotope effect (Papio [7])	D(Vmax) isotope effect (Papio [7])	D(Vmax/Km) isotope effect (Papio [8])
[2H]C1=C(c2ccccc2)C([2H])([2H])N(C)C1([2H])[2H]	2.6	–	–	–	–	–	–	–	–	–	–	–
CN1CC=C(c2ccccc2)C1	–	8.4	5.71	0.8	4.29	118	157	9.07	2.11	–	–	–
CN1CC=C(c2ccc(F)cc2)C1	–	–	–	–	–	87.2	73.8	15.7	3.96	1.19	3.98	3.37

From ChEMBL document CHEMBL1144241, “Deuterium isotope effects for the oxidation of 1-methyl-3-phenyl-3-pyrrolinyl analogues by monoamine oxidase B” (Bioorg Med Chem, 2008)
